# Shown are actives, neighbours in structure and some others; about 3.7% of the full set was active somewhere.
# KCNQ1 block: blocks the human KCNQ1 potassium channel | B-score at 10 µM | actives 1.3% (n = 310,000) | CHO-K1 KCNQ1, FluxOR thallium flux fluorescence; stronger effect = higher value;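 active = compounds whose thallium flux B-score, printed positive for inhibition, exceeds three library SD while starting fluorescence stays within three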;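 also: channel opened by potassium depolarization with thallium stimulus after 20 min compound exposure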
# KCNK9 inh: inhibitors of human KCNK9 two-pore domain potassium channel | Q9NPC2 | HEK293 KCNK9, FluxOR thallium flux fluorescence; stronger effect = lower value | B-score at 10 µM | actives 1.2% (n = 310,000) | AID 488922;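 active = ratio B-score over 3 SD below the library mean, with starting fluorescence within 5 SD of its mean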;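 also: negative B-score means less thallium flux so channel inhibition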
# hERG rescue: hERG (human) protection from proarrhythmic block | CHO-hERG, FluxOR thallium flux, dofetilide IC70 present | activation (rescue from dofetilide block), less the hit threshold, % at 10 µM | actives 0.51% (n = 310,000);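 active = activation above the mean of controls blocked by dofetilide plus 5 SD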;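 also: thallium influx through hERG after potassium depolarization seen as dye fluorescence rise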
# Kir21 block: blocks the mouse Kir2.1 inward-rectifier potassium channel; HEK293-Kir2.1, FluxOR thallium flux fluorescence; stronger effect = lower value; B-score at 10 µM; actives 0.85% (n = 310,000); AID 1672;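 active = fluorescence ratio B-score at or below minus 3 SD of library scores, with starting-brightness B-score within 2 SD, cut at about -4.2 in these data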;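 also: channel flux triggered by added potassium and thallium sulfate stimulus; B-score of peak minus minimum fluorescence over baseline after thallium stimulus; more negative B-score means stronger Kir2.1 block with less thallium influx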
# KCNK3 block: human KCNK3 channel inhibition, primary screen. O14649. CHO-KCNK3 thallium flux, FluxOR fluorescence; stronger effect = lower value. B-score at 10 µM. actives 0.84% (n = 340,000);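 active = B-score under library mean minus 4 SD, starting fluorescence ratio at most library mean plus 5 SD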;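 also: more negative B-score means stronger inhibition of thallium flux through KCNK3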
# KCNQ1 act: human KCNQ1 channel potentiation or activation. AID 2648. B-score at 10 µM. actives 0.35% (n = 310,000). CHO-K1 KCNQ1, thallium flux FluxOR fluorescence; stronger effect = higher value. P51787;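 active = fluorescence ratio B-score, a plate-corrected score, at least three library SD, with initial intensity B-score within 5 SD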
#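 Material: CHO-K1 cells stably expressing KCNQ1. Medium: assay buffer for compound exposure, DMSO matched across wells. Reagent: K+/Tl+ depolarizing stimulus. Compound dosing: single-concentration screen. Times: 37 °C overnight plating, 90-min dark dye load, 20-min compound pretreatment. Technique: FluxOR Tl+ flux fluorescence.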
# KCNQ1 inh valid: human KCNQ1 channel inhibition, validation assay. shares compounds with KCNQ1 block. KCNQ1 cell line, FluxOR thallium flux fluorescence. inhibition, % at 10 µM. actives 93% (n = 1,600). AID 588353;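 active = primary screen active, with duplicate mean exceeding buffer control mean plus 3 SD of buffer wells, cut at about 28% in these data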;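 also: 0% = buffer control ratio and 100% = XE991 inhibitor control ratio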
# CHO KCNQ1 ctr: activity in parental CHO cells lacking KCNQ1; actives 21% (n = 1,600); shares compounds with KCNQ1 block; fluorescence ratio (Tl flux) at 10 µM; AID 588366; parental CHO-K1, FluxOR thallium flux fluorescence ratio; stronger effect = lower value; zero means no signal rise above baseline;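 active = mean of duplicate thallium-flux fluorescence ratios in parental host cells more than 5 SD below the buffer control mean, cut at about 0.38 in these data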;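 also: ratio is peak minus minimum fluorescence divided by baseline fluorescence; actives read low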
# KCNQ1 APC inh: human KCNQ1 inhibition validated by electrophysiology; shares compounds with KCNQ1 block; KCNQ1-CHO cells, automated patch clamp current; calls only at 10 µM; actives 20% (n = 490);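 active = KCNQ1 current drop exceeding 3 SD of negative control wells, seen in both duplicate runs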;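 also: steady state current during a 2 s step from -80 to +40 mV; negative values mean current inhibition and positive values mean potentiation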
# KCNQ2 inh: KCNQ1 inhibitor that also blocks rat KCNQ2 channel; AID 651746; inhibition, % at 10 µM; shares compounds with KCNQ1 block; actives 71% (n = 1,600); KCNQ2 cells, FluxOR thallium flux fluorescence;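 active = mean percent inhibition of the KCNQ2 thallium signal more than 5 SD above the buffer-only control wells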;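 also: KCNQ2 expressed in CHO cells; 0% = buffer control wells and 100% = XE-991 inhibitor control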
# Target sequence (O88943 whole entry, looked up): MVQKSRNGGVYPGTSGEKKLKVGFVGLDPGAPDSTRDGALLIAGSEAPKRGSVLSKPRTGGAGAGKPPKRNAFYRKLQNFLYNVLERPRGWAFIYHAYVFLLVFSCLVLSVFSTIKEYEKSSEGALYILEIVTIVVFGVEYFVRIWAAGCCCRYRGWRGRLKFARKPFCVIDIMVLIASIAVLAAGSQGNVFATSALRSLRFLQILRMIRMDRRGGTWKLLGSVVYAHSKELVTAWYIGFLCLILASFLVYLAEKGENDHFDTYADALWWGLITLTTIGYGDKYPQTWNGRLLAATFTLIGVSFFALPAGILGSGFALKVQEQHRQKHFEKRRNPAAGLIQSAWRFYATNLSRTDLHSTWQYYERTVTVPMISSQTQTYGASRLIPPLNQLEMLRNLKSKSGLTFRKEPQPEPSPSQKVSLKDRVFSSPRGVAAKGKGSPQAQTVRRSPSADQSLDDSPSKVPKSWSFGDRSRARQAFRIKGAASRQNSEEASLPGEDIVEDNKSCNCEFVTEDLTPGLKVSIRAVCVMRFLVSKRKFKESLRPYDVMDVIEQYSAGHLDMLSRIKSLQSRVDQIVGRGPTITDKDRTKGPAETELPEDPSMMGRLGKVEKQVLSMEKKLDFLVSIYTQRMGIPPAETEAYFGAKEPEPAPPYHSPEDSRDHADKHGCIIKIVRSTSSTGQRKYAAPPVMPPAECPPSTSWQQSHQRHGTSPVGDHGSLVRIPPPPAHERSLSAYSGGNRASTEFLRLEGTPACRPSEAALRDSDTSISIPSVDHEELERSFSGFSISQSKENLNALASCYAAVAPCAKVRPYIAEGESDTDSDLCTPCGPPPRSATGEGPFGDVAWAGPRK
# KCNQ1 KCNE1 spec: human KCNQ1/KCNE1 inhibition in KCNQ1 specificity screen; shares compounds with KCNQ1 block; KCNQ1/KCNE1 cells, FluxOR thallium flux fluorescence; inhibition, % at 10 µM; actives 77% (n = 1,600); AID 652147;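 active = mean percent inhibition of duplicate wells above the buffer-only control mean plus 3 SD of those controls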;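 also: 0% = buffer only wells and 100% = XE-991 inhibitor control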
# Numbers without * were called inactive; i = inactive; / = no result shown; + = active, no number.
SMILES,KCNQ1 block,KCNK9 inh,hERG rescue,Kir21 block,KCNK3 block,KCNQ1 act,KCNQ1 inh valid,CHO KCNQ1 ctr,KCNQ2 inh,KCNQ1 KCNE1 spec,others
COC(=O)NNC(=O)c1ccc(C(C)(C)C)cc1,i,i,-5,-1.4,i,i,/,/,/,/,
Fc1ccccc1N1CCN(c2nc3ccccc3n3nnnc23)CC1,7*,i,-8,-0.04,i,i,76*,0.44,71%*,84%*,
C=CCNC(=O)c1ccc(N(Cc2ccccc2)S(C)(=O)=O)cc1,i,i,-11,-0.14,i,i,/,/,/,/,
COC(=O)[C@H](CC(C)C)NC(=O)Cn1cnc2c(NCc3ccccc3)ncnc21,/,/,/,/,i,/,/,/,/,/,
CCOC(=O)c1c(C)nc(C(Cl)(Cl)Cl)nc1N,8*,i,-14,-1.2,i,i,86*,0.43,i,88%*,
N#CC1=C(N)NC(SCc2ccc(Cl)cc2)=C(C#N)C12CCCCC2,16*,i,-18,-0.21,i,i,151*,0.38*,121%*,185%*,
CCOC(=O)NC(=O)C(/C=N/c1sccc1C(=O)OC)=C(\C)O,i,i,-5,1,i,i,/,/,/,/,
OCCN1CCN(CC(O)COc2ccc(Cl)cc2)CC1 (stereo unspecified),i,i,-4,0.18,i,i,/,/,/,/,
Fc1ccc(CNC(=S)Nc2ccc(OC(F)F)cc2)cc1,7*,i,-8,-0.15,i,i,56*,0.5,i,40%*,
Cc1sc(NC(=O)CSc2ncn(-c3ccccc3)n2)nc1-c1ccccc1,6*,i,-2,-1.2,i,i,32*,0.48,77%*,i,
O=C(Nc1cccc(S(=O)(=O)N2CCCCCC2)c1)c1cc(=O)c2ccccc2o1,i,i,-11,0.11,i,i,/,/,/,/,
COc1ccc(N(C(=O)Nc2ccc(Cl)cc2)C2=NCCC2)cc1,12*,i,-10,0.84,i,i,130*,0.37*,132%*,200%*,
COc1nc(-c2ccccc2)cc(-c2ccc(OC)c(OC)c2)n1,7*,i,-17,0.57,i,i,119*,0.39,110%*,131%*,KCNQ1 APC inh=i
COc1cccc(NC(=S)N(CCCN2CCOCC2)C(C)c2cc3cccc(OC)c3o2)c1 (stereo unspecified),i,i,-9,1.4,i,i,/,/,/,/,
Cc1ccc(-c2nnn(C(C)C(=O)N3c4ccccc4CCc4ccccc43)n2)cc1 (stereo unspecified),6*,i,-6,-0.91,i,i,135*,0.42,92%*,162%*,KCNQ1 APC inh=i
O=S(=O)(NCCSCc1ccc(Cl)cc1Cl)c1ccc2c(c1)OCCO2,7*,i,-1,1.7,-9.1*,i,129*,0.43,96%*,144%*,KCNQ1 APC inh=i
Cc1cc2nc(CCN(C(=S)NCC(C)C)C3CCCC3)[nH]c2cc1C,8*,i,-11,0.56,i,i,167*,0.43,101%*,i,KCNQ1 APC inh=i
CC(=O)Oc1ccc([C@@H]2COc3c(ccc4c3C=CC(C)(C)O4)C2)c(OC(C)=O)c1,7*,i,-10,-0.51,i,i,136*,0.42,90%*,78%*,
O=C1C(Cl)=C(N2CCCCCC2)C(=O)N1c1ccc(Br)cc1,6*,i,-9,1.6,i,i,85*,0.4,101%*,100%*,
COC(C[C@@H](O)C[C@@H](O)COCc1ccccc1)OC,i,i,-7,-0.06,i,i,/,/,/,/,
CC(OC(=O)c1cccs1)C(=O)NC1CC1 (stereo unspecified),i,i,-7,1.1,i,i,/,/,/,/,
Cc1c(Cl)cccc1NC(=S)NCCc1ccc(Cl)cc1,15*,i,-8,-1.9,i,i,73*,0.56,79%*,51%*,
COC(OC)C1(CCc2ccccc2)NC(=O)NC1=O (stereo unspecified),/,/,/,/,i,/,/,/,/,/,
O=C(c1cccc(N2C(=O)C3C4C=CC(C4)C3C2=O)c1)N1CCCc2ccccc21 (stereo unspecified),10*,i,-4,-0.56,i,i,0,0.48,i,46%*,
COc1ccccc1CNC(=O)C1CCN(S(=O)(=O)c2ccc3c(c2)NC(=O)CO3)CC1,i,i,-7,0.08,i,i,/,/,/,/,
SMILES,KCNQ1 block,KCNK9 inh,hERG rescue,Kir21 block,KCNK3 block,KCNQ1 act,KCNQ1 inh valid,CHO KCNQ1 ctr,KCNQ2 inh,KCNQ1 KCNE1 spec,others
CCC(=NCCc1c(C)[nH]c2ccc(OC(F)(F)F)cc12)C1=C(O)CC(c2ccccc2)CC1=O (stereo unspecified),i,i,-15,2.5,i,i,/,/,/,/,
Cc1cc(C(=O)NC2CCCc3c2cnn3-c2ccc(C)c(C)c2)n(C)n1 (stereo unspecified),11*,i,-15,0.38,i,i,102*,0.47,91%*,84%*,KCNQ1 APC inh=i
Cc1cc(C)nc(N2CCC(C(=O)N3CCN(c4cc(Cl)ccc4C)CC3)CC2)n1,9*,i,-14,1.3,i,i,140*,0.46,111%*,176%*,KCNQ1 APC inh=i
Cc1ccccc1Nc1cc(C)c2c(O)cccc2n1,7*,i,-22,-7.2*,i,i,31*,0.53,71%*,i,
CCO[C@@H]1OC(C(N)=O)=C[C@H](c2ccccc2)[C@H]1CCCO,i,i,-6,1,i,i,/,/,/,/,
O=C(NCc1ccco1)c1ccccc1Nc1ccc(F)cc1,7*,i,-14,-1.3,i,i,105*,0.41,63%*,91%*,KCNQ1 APC inh=+
COc1ccc(CCNc2nc(N3CCCCC3)nc(N3CCCCC3)n2)cc1OC,6*,i,-6,-1.3,i,i,106*,0.37*,123%*,+,
CCc1ccc(C(O)(C(C)C)C(CN2CCOCC2)c2ccccc2)cc1 (stereo unspecified),6*,i,-5,-1.3,i,i,65*,0.46,i,80%*,
Cc1nc2sc(C(=O)OC(C)C)c(N)c2c(C)c1C,i,i,-11,-0.05,i,i,/,/,/,/,
O=C(Nc1ccc2ccccc2c1)C(c1ccccc1)C1CCCC1 (stereo unspecified),15*,-7.5*,-25,-0.3,i,i,138*,0.31*,123%*,167%*,
CCCCN1C[C@H](Cc2ccccc2)[C@@H](CC(=O)NCc2ccc(OC)cc2)C1=O,i,i,-6,-1.8,i,i,/,/,/,/,

# Bioassay records deposited in PubChem BioAssay by Johns Hopkins Ion Channel Center.
